Experiments:
MES-SA/Dx5 = experiment: Cytotoxicity against human MES-SA/Dx5 cells assessed as decrease in cell viability after 72 hrs by MTS assay; format: functional, cell-based; conditions: MES-SA/Dx5, 72 h
Procedure, shortened: (§1)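 Cell proliferation assay using the MTS reagent. Compounds were tested as a dilution series, and EC50 values were derived from the concentration–response data.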

HCT-116 = experiment: Cytotoxicity against human HCT116 cells assessed as decrease in cell viability after 72 hrs by MTS assay; format: functional, cell-based; conditions: HCT-116, 72 h; procedure, shortened: as §1
U-87 MG = experiment: Cytotoxicity against human U87MG cells assessed as decrease in cell viability after 72 hrs by MTS assay; format: functional, cell-based, U-87MG ATCC; procedure, shortened: as §1
BXPC-3 = experiment: Cytotoxicity against human BxPC3 cells assessed as decrease in cell viability after 72 hrs by MTS assay; format: functional, cell-based; conditions: BXPC-3, 72 h; procedure, shortened: as §1
MCF7 = experiment: Cytotoxicity against human MCF7 cells assessed as decrease in cell viability after 72 hrs by MTS assay; format: functional, cell-based; conditions: MCF7, 72 h; procedure, shortened: as §1
NCI-H1975 = experiment: Cytotoxicity against human NCI-H1975 cells assessed as decrease in cell viability after 72 hrs by MTS assay; format: functional, cell-based; conditions: NCI-H1975, 72 h; procedure, shortened: as §1
786-0 = experiment: Cytotoxicity against human 786-O cells assessed as decrease in cell viability after 72 hrs by MTS assay; format: functional, cell-based; conditions: 786-0, 72 h; procedure, shortened: as §1
CCRF S-180 = experiment: Cytotoxicity against mouse S180 cells assessed as decrease in cell viability after 72 hrs by MTS assay; format: functional, cell-based; conditions: CCRF S-180, 72 h; procedure, shortened: as §1
MES-SA = experiment: Cytotoxicity against human MESSA cells assessed as decrease in cell viability after 72 hrs by MTS assay; format: functional, cell-based; procedure, shortened: as §1
HepG2 = experiment: Cytotoxicity against human HepG2 cells assessed as decrease in cell viability after 72 hrs by MTS assay; format: functional, cell-based; conditions: HepG2, 72 h; procedure, shortened: as §1
HUVEC = experiment: Cytotoxicity against human HUVEC cells assessed as decrease in cell viability after 72 hrs by MTS assay; format: cell-based; procedure, shortened: as §1
SK-OV-3 = experiment: Cytotoxicity against human SKOV3 cells assessed as decrease in cell viability after 72 hrs by MTS assay; format: functional, cell-based; conditions: SK-OV-3, 72 h; procedure, shortened: as §1

CC1(C)[C@H]2OC(=O)O[C@H]2[C@@H](O)[C@]2(C=O)[C@H]3CC[C@]4(C)[C@@H](c5ccc(=O)oc5)[C@@H](Cl)C[C@]4(O)C3=CC[C@@H]12
EC50 (MES-SA/Dx5): 720 nM | EC50 (HCT-116): 610 nM | EC50 (U-87 MG): 610 nM | EC50 (BXPC-3): 1000 nM | EC50 (MCF7): 960 nM | EC50 (NCI-H1975): 590 nM | EC50 (786-0): 350 nM | EC50 (CCRF S-180): > 20000 nM | EC50 (MES-SA): 940 nM | EC50 (HepG2): 1300 nM | EC50 (HUVEC): 800 nM | EC50 (SK-OV-3): 530 nM

— ChEMBL document CHEMBL4266027, “Cyanobufalins: Cardioactive Toxins from Cyanobacterial Blooms” (J Nat Prod, 2018)
